According to ChEMBL document CHEMBL3596134 (J Med Chem, 2015):
Each block holds one compound with its values, some of them ahead of it.

What was measured:
[1] = Half life in rat at 1 mg/kg, iv; assay type: ADME, organism-based; conditions: in vivo
Outline: (§1)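 Single iv and oral dosing in rat, guinea pig or dog; iv and po given as solutions in wellsolve/H2O 1/9 with NaOH (2 equiv). Animals fasted before oral dosing; noncrossover design, n = 3. Plasma protein-precipitated with acetonitrile/ethanol (70/30) and assayed by HPLC/MS/MS with negative-ion ionization. Noncompartmental analysis; F from mean po AUC over mean iv AUC.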

[2] = Half life in dog at 1 mg/kg, iv; assay type: ADME, organism-based, Canis lupus familiaris; conditions: in vivo; outline: as §1
[3] = Volume of distribution at steady state in dog at 1 mg/kg, iv and 1 mg/kg, po; assay type: ADME, organism-based, Canis lupus familiaris; conditions: in vivo, read-out: Vdss
Outline: (§2)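 Single iv and oral doses were given as solutions in wellsolve/H2O 1/9 with 2 equiv NaOH. Animals were fasted before oral dosing, in a noncrossover design with n = 3. Plasma was protein-precipitated with acetonitrile/ethanol 70/30 and analysed by HPLC/MS/MS (negative-ion Turbo IonSpray). Parameters were derived by noncompartmental analysis and reported as mean ± SD.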

[4] = system: Canis familiaris; assay: (§3) AUC in dog at 1 mg/kg, po; assay type: ADME, organism-based, Canis lupus familiaris; conditions: in vivo; outline: as §1
[5] = Oral bioavailability in guinea pig at 1 mg/kg administered as cassette dosing; assay type: ADME, organism-based, Cavia porcellus; conditions: in vivo
Outline: (§4)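 Guinea pig cassette dosing of five compounds per solution, 0.2 mg/kg iv and 1 mg/kg po. Vehicle wellsolve/H2O 5/95 with NaOH (1.2 equiv). Animals fasted before oral dosing; noncrossover design, n = 3. Plasma protein-precipitated with acetonitrile/ethanol (70/30) and assayed by negative-ion HPLC/MS/MS. Noncompartmental analysis; F from mean AUCs.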

[6] = Half life in guinea pig at 0.2 mg/kg, iv administered as cassette dosing; assay type: ADME, organism-based, Cavia porcellus; conditions: in vivo; outline: as §4
[7] = Clearance in rat at 1 mg/kg, iv and 1 mg/kg, po; assay type: ADME, organism-based; conditions: in vivo; outline: as §1
[8] = Clearance in rat at 0.2 mg/kg, iv and 1 mg/kg, po administered as cassette dosing; assay type: ADME, organism-based; conditions: in vivo
[9] = Volume of distribution at steady state in rat at 1 mg/kg, iv and 1 mg/kg, po; assay type: ADME, organism-based; conditions: in vivo, read-out: Vdss; outline: as §2
[10] = Volume of distribution at steady state in rat at 0.2 mg/kg, iv and 1 mg/kg, po administered as cassette dosing; assay type: ADME, organism-based; conditions: in vivo, read-out: Vdss
[11] = Cmax in rat at 1 mg/kg, po; assay type: ADME, organism-based; parameters: dose 1 mg/kg, route oral; conditions: in vivo; outline: as §1
[12] = Cmax in guinea pig at 1 mg/kg, po administered as cassette dosing; assay type: ADME, organism-based, Cavia porcellus; parameters: dose 1 mg/kg, route oral; conditions: in vivo; outline: as §4
[13] = Cmax in dog at 1 mg/kg, po; assay type: ADME, organism-based, Canis lupus familiaris; parameters: dose 1 mg/kg, route oral; conditions: in vivo; outline: as §1
[14] = AUC in rat at 1 mg/kg, po; assay type: ADME, organism-based; conditions: in vivo; outline: as §1
[15] = AUC in guinea pig at 1 mg/kg, po administered as cassette dosing; assay type: ADME, organism-based, Cavia porcellus; conditions: in vivo
[16] = Oral bioavailability in rat at 1 mg/kg; assay type: ADME, organism-based; conditions: in vivo; outline: as §1
[17] = system: Canis familiaris; assay: Oral bioavailability in dog at 1 mg/kg administered as cassette dosing; assay type: ADME, organism-based, Canis lupus familiaris; conditions: in vivo
[18] = Plasma concentration in guinea pig at 0.3 mg/kg, po measured over 7 days; assay type: ADME, organism-based, Cavia porcellus
Outline: (§5)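 Lungs homogenized in saline; homogenate digested in 2 mol/L NaOH at 60 °C for 3 h, then diluted 50-fold in PBS. Protein measured by BCA. Compound measured by negative-ion HPLC/MS/MS after ethanol precipitation and expressed as ng/g protein. Plasma and lung values given as mean with SD, n = 4.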

[19] = Plasma concentration in guinea pig at 3 mg/kg, po measured over 7 days; assay type: ADME, organism-based, Cavia porcellus; outline: as §5
[20] = Drug uptake in lung of guinea pig at 0.3 mg/kg, po measured over 7 days; assay type: ADME, organism-based, Cavia porcellus; conditions: read-out: Drug uptake; outline: as §5
[21] = Drug uptake in lung of guinea pig at 3 mg/kg, po measured over 7 days; assay type: ADME, organism-based, Cavia porcellus; conditions: read-out: Drug uptake; outline: as §5
[22] = Ratio of drug level in lung to plasma in guinea pig at 3 mg/kg, po measured over 7 days; assay type: ADME, organism-based, Cavia porcellus; conditions: lung and plasma
Outline: (§6)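 Guinea pigs were dosed orally. Lungs were homogenized in saline, digested in 2 mol/L NaOH at 60 °C for 3 h, diluted 50-fold in PBS, and assayed for protein by BCA. Drug in lung was quantified by HPLC/MS/MS (negative-ion) after ethanol precipitation and expressed as ng/g protein. Plasma was assayed after acetonitrile/ethanol precipitation. Kp is the lung:plasma concentration ratio.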

[23] = Ratio of drug level in lung to plasma in guinea pig at 0.3 mg/kg, po measured over 7 days; assay type: ADME, organism-based, Cavia porcellus; conditions: lung and plasma; outline: as §6
[24] = Oral bioavailability in guinea pig at 30 mg/kg; assay type: ADME, organism-based, Cavia porcellus; conditions: in vivo
[25] = Oral bioavailability in guinea pig at 10 mg/kg; assay type: ADME, organism-based, Cavia porcellus; conditions: in vivo; outline: as §1
[26] = Oral bioavailability in rat at 10 mg/kg; assay type: ADME, organism-based; conditions: in vivo; outline: as §1
[27] = Half life in guinea pig at 1 mg/kg, iv; assay type: ADME, organism-based, Cavia porcellus; conditions: in vivo; outline: as §1
[28] = Clearance in rat at 1 mg/kg, iv; assay type: ADME, organism-based; conditions: in vivo; outline: as §1
[29] = Clearance in guinea pig at 1 mg/kg, iv; assay type: ADME, organism-based, Cavia porcellus; conditions: in vivo; outline: as §1
[30] = Clearance in dog at 1 mg/kg, iv; assay type: ADME, organism-based, Canis lupus familiaris; conditions: in vivo; outline: as §1
[31] = Volume of distribution at steady state in rat at 1 mg/kg, iv and 3 mg/kg, po; assay type: ADME, organism-based; conditions: in vivo, read-out: Vdss; outline: as §2
[32] = Volume of distribution at steady state in guinea pig at 1 mg/kg, iv and 10 mg/kg, po; assay type: ADME, organism-based, Cavia porcellus; conditions: in vivo, read-out: Vdss
[33] = AUC in rat at 3 mg/kg, po; assay type: ADME, organism-based; conditions: in vivo; outline: as §1
[34] = AUC in guinea pig at 10 mg/kg, po; assay type: ADME, organism-based, Cavia porcellus; conditions: in vivo; outline: as §1
[35] = as §3; assay type: ADME, organism-based, Canis lupus familiaris; conditions: in vivo; outline: as §1
[36] = Oral bioavailability in rat at 3 mg/kg; assay type: ADME, organism-based; conditions: in vivo; outline: as §1
[37] = Oral bioavailability in dog at 1 mg/kg; assay type: ADME, organism-based, Canis lupus familiaris; conditions: in vivo; outline: as §1
[38] = Drug uptake in lung of guinea pig measured over 24 hrs; assay type: ADME, tissue-based, Cavia porcellus; conditions: read-out: Drug uptake; outline: as §5
[39] = Plasma concentration in guinea pig measured over 24 hrs; assay type: ADME, Cavia porcellus; outline: as §5
[40] = Ratio of drug level in lung to plasma in guinea pig measured over 24 hrs; assay type: ADME, Cavia porcellus; conditions: lung and plasma; outline: as §6
[41] = Stability of the compound in ambient light; assay type: physicochemical
[42] = AUC in guinea pig at 0.2 mg/kg, iv and 1 mg/kg, po administered as cassette dosing; assay type: ADME, organism-based, Cavia porcellus; conditions: in vivo
[43] = Stability of the compound in H2SO4/DME/H2O at 50 degC measured for 24 hrs; assay type: physicochemical
Outline: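 Compound was held in 1 mol/L H2SO4 in DME/H2O at 50 °C for 24 h and checked for degradation.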

[44] = Stability of the compound in NaOH/DME/EtOH/H2O at 50 degC measured for 24 hrs; assay type: physicochemical
Outline: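 Compound was held in 1 mol/L NaOH in DME/EtOH/H2O at 50 °C for 24 h and checked for degradation.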

bioavailability [25]: 11%
half-life [1]: 534 min
half-life [27]: 318 min
half-life [2]: 282 min
clearance [28]: 1.1 mL/min/kg
clearance [29]: 1.8 mL/min/kg
clearance [30]: 5.5 mL/min/kg
Vd [31]: 0.3 L/kg
Vd [32]: 0.23 L/kg
Vd [3]: 0.38 L/kg
AUC [33]: 39000 ng·h/mL
AUC [34]: 10000 ng·h/mL
AUC [35]: 650 ng·h/mL
bioavailability [36]: 56%
bioavailability [37]: 21%
concentration at 24 h [38]: 253 ng/g
concentration at 24 h [39]: 16 ng/mL
Kp at 24 h [40]: 15
Stability [41]: Unstable
Compound: Cc1c(Cl)cccc1CCCCOc1ccc(/C=C/c2cccc3c(CCCC(=O)O)c(C)n(CC(=O)O)c23)cc1

AUC [42]: 10500 ng·h/mL
bioavailability [5]: 66%
Stability [43]: Stable
Stability [44]: Stable
Stability [41]: Stable
Compound: Cc1c(Cl)cccc1CCCCOc1ccc(C#Cc2cccc3c(CCCC(=O)O)c(C)n(CCCC(=O)O)c23)cc1

Second part, the compound before the results:

Compound: Cc1c(F)cccc1CCCCOc1ccc(C#Cc2ccc(F)c3c(CCCC(=O)O)c(C)n(CCCC(=O)O)c23)cc1
half-life [1]: 576 min
half-life [2]: 456 min
Vd [3]: 0.14 L/kg
AUC [4]: 28.2 µg·h/mL
bioavailability [5]: 56%
half-life [6]: 426 min
clearance [7]: 0.68 mL/min/kg
clearance [8]: 1.1 mL/min/kg
Vd [9]: 0.24 L/kg
Vd [10]: 0.31 L/kg
Cmax [11]: 1190 ng/mL
Cmax [12]: 1010 ng/mL
Cmax [13]: 3690 ng/mL
AUC [14]: 9330 ng·h/mL
AUC [15]: 8510 ng·h/mL
bioavailability [16]: 35%
F [17]: 51%
concentration at 168 h [18]: 8.7 ng/mL
concentration at 168 h [19]: 83 ng/mL
concentration at 168 h [20]: 267 ng/g
concentration at 168 h [21]: 573 ng/g
Kp at 168 h [22]: 8
Kp at 168 h [23]: 30

Compound: O=C(O)CCCN1CC(C(=O)O)Oc2c(NC(=O)c3ccc(OCCCCc4ccccc4)cc3)cccc21 (stereo not drawn)
bioavailability [24]: 2.8%

Compound: O=C(O)CCCc1cn(CC(=O)O)c2c(/C=C/c3ccc(OCCCCOc4ccccc4)cc3)cccc12
bioavailability [25]: 12%
bioavailability [26]: 66%

Compound: O=C(O)CCCn1cc(CC(=O)O)c2c(/C=C/c3ccc(OCCCCOc4ccccc4)cc3)cccc21
bioavailability [25]: 26%

Compound: Cc1c(Cl)cccc1CCCCOc1ccc(C#Cc2ccc(F)c3c(CCCC(=O)O)c(C)n(CCCC(=O)O)c23)cc1
AUC [42]: 3400 ng·h/mL
bioavailability [5]: 52%
